Most compounds without a hit are left out; they make up all but 3.8% or so of the library.
KCNQ1 act – human KCNQ1 channel potentiation or activation; P51787; CHO-K1 KCNQ1, thallium flux FluxOR fluorescence; active compounds read high; B-score at 10 µM; 0.35% of 310,000 active;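 active = fluorescence ratio B-score, a plate-corrected score, at least three library SD, with initial intensity B-score within 5 SD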
Target sequence (P51787 whole entry, looked up): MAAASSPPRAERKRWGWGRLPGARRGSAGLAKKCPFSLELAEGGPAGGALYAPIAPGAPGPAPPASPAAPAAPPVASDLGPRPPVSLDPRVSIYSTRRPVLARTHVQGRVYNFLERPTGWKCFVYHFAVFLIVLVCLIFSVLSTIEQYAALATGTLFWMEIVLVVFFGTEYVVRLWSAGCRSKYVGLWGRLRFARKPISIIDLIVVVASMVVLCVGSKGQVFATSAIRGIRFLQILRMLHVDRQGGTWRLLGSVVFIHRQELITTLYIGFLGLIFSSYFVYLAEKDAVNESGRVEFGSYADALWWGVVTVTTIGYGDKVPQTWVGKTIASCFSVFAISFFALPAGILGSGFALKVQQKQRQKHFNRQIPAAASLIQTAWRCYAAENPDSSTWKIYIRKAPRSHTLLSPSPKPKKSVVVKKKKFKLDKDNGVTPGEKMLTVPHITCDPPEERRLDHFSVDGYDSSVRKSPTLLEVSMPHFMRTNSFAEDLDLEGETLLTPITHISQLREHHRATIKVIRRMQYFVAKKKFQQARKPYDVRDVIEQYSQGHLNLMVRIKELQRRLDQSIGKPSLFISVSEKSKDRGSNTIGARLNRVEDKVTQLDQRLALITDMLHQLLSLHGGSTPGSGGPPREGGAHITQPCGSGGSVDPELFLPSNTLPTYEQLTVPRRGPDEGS
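System: Stable KCNQ1 CHO-K1 line | Incubation: 90 min dye loading and 20 min compound exposure, both at room temperature | Measure: Ratio B score | Medium: Assay buffer for compound exposure, DMSO matched across wells | Compound dosing: Single-concentration screen | Probe or stimulus: K+/Tl+ depolarizing stimulus | Measured by: Kinetic FluxOR fluorescence, 10 s baseline plus 110 s post-stimulus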
Kir21 block – Kir2.1 (mouse) channel inhibition. P35561. HEK293-Kir2.1, FluxOR thallium flux fluorescence; active compounds read low. B-score at 10 µM. 0.85% of 310,000 active. AID 1672;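 active = fluorescence ratio B-score at or below minus 3 SD of library scores, with starting-brightness B-score within 2 SD, cut at about -4.2 in these data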;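 also: channel flux triggered by added potassium and thallium sulfate stimulus; B-score of peak minus minimum fluorescence over baseline after thallium stimulus; more negative B-score means stronger Kir2.1 block with less thallium influx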
KCNK3 inh – human KCNK3 channel inhibition, primary screen; B-score at 10 µM; AID 602410; O14649; CHO-KCNK3 thallium flux, FluxOR fluorescence; active compounds read low; 0.84% of 340,000 active;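 active = B-score under library mean minus 4 SD, starting fluorescence ratio at most library mean plus 5 SD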;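 also: more negative B-score means stronger inhibition of thallium flux through KCNK3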
KCNQ1 block – inhibitors of human KCNQ1 potassium channel | CHO-K1 KCNQ1, FluxOR thallium flux fluorescence; active compounds read high | 1.3% of 310,000 active | B-score at 10 µM | P51787;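 active = compounds whose thallium flux B-score, printed positive for inhibition, exceeds three library SD while starting fluorescence stays within three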;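 also: channel opened by potassium depolarization with thallium stimulus after 20 min compound exposure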
KCNK9 block – blocks the human KCNK9 two-pore domain potassium channel; B-score at 10 µM; 1.2% of 310,000 active; HEK293 KCNK9, FluxOR thallium flux fluorescence; active compounds read low; Q9NPC2;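 active = ratio B-score over 3 SD below the library mean, with starting fluorescence within 5 SD of its mean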;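 also: negative B-score means less thallium flux so channel inhibition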
hERG protect – shields human hERG channel from block by proarrhythmic agents. Q12809. CHO-hERG, FluxOR thallium flux, dofetilide IC70 present. activation (rescue from dofetilide block), less the hit threshold, % at 10 µM. 0.51% of 310,000 active;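 active = activation above the mean of controls blocked by dofetilide plus 5 SD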;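 also: thallium influx through hERG after potassium depolarization seen as dye fluorescence rise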
KCNQ1 inh valid – reconfirmed blocker of the human KCNQ1 potassium channel | shares compounds with KCNQ1 block | KCNQ1 cell line, FluxOR thallium flux fluorescence | inhibition, % at 10 µM | 93% of 1,600 active;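 active = primary screen active, with duplicate mean exceeding buffer control mean plus 3 SD of buffer wells, cut at about 28% in these data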
CHO Tl flux – KCNQ1 inhibitor counter-screen hit in parental CHO cells. parental CHO-K1, FluxOR thallium flux fluorescence ratio; active compounds read low; zero means no signal rise above baseline. 21% of 1,600 active. shares compounds with KCNQ1 block. fluorescence ratio (Tl flux) at 10 µM. AID 588366;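 active = mean of duplicate thallium-flux fluorescence ratios in parental host cells more than 5 SD below the buffer control mean, cut at about 0.38 in these data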;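 also: ratio is peak minus minimum fluorescence divided by baseline fluorescence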
KCNQ1 APC inh – human KCNQ1 inhibition validated by electrophysiology; shares compounds with KCNQ1 block; KCNQ1-CHO cells, automated patch clamp current; calls only at 10 µM; 20% of 490 active; AID 624120;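 active = KCNQ1 current drop exceeding 3 SD of negative control wells, seen in both duplicate runs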;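 also: steady state current during a 2 s step from -80 to +40 mV; negative values mean current inhibition and positive values mean potentiation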
KCNQ2 spec – KCNQ1 inhibitor that also blocks rat KCNQ2 channel; shares compounds with KCNQ1 block; inhibition, % at 10 µM; KCNQ2 cells, FluxOR thallium flux fluorescence; 71% of 1,600 active;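 active = mean percent inhibition of the KCNQ2 thallium signal more than 5 SD above the buffer-only control wells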;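 also: KCNQ2 expressed in CHO cells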
KCNQ1 KCNE1 spec – selectivity of KCNQ1 inhibitors: inhibition of human KCNQ1/KCNE1 channel | inhibition, % at 10 µM | 77% of 1,600 active | shares compounds with KCNQ1 block | KCNQ1/KCNE1 cells, FluxOR thallium flux fluorescence | AID 652147;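 active = mean percent inhibition of duplicate wells above the buffer-only control mean plus 3 SD of those controls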
Each line names hits and unclear results; the compound was inactive in the other large screens (follow-up assays come after a bar, where shown).

CN(C)CCN(C(=O)c1ccc2c(c1)CCCC2)c1nc2cc3c(cc2s1)OCCO3	KCNQ1 block 11 | KCNQ1 inh valid 105.5 | CHO Tl flux 0.352 | KCNQ2 spec 125.0% | KCNQ1 KCNE1 spec 121.0%
CC1(C)Cc2c(cnn2-c2ccc(F)cc2)C(NC(=O)c2ccoc2)C1 (stereo not given)	KCNQ1 block 7 | KCNQ1 inh valid 72 | CHO Tl flux inactive | KCNQ2 spec inactive | KCNQ1 KCNE1 spec 93%
Fc1ccccc1SCc1nnc(-c2ccccc2Br)o1	none
O=C(Nc1nc(-c2ccccc2)c(C(=O)c2ccccc2)s1)c1ccc(S(=O)(=O)N2CCCC2)cc1	KCNQ1 block 8 | KCNQ1 inh valid 78.0 | CHO Tl flux inactive | KCNQ2 spec 62.7% | KCNQ1 KCNE1 spec 96.0%
Cc1c(-n2c(=O)n(Cc3ccccc3)c(=O)c3[nH]cnc32)cccc1S(C)=O (stereo not given)	none
COc1ccc(-c2sc(Nc3ccccc3)n[n+]2-c2ccc(F)cc2)c(C)c1C	KCNQ1 block 16 | KCNQ1 inh valid 128.0 | CHO Tl flux inactive | KCNQ1 APC inh active | KCNQ2 spec 99.0% | KCNQ1 KCNE1 spec 134.5%
CCCCCC(=O)Nc1nc(C)c(-c2csc(Nc3cc(Cl)ccc3OC)n2)s1	none
Cc1ccc(NC(=O)Nc2cccnc2)cc1Cl	KCNQ1 block 7 | KCNQ1 inh valid 66 | CHO Tl flux inactive | KCNQ2 spec inactive | KCNQ1 KCNE1 spec inactive
N/C(=N\S(=O)(=O)c1cc(C(F)(F)F)cc(C(F)(F)F)c1)c1ccc(Cl)cc1	KCNQ1 block 7 | KCNQ1 inh valid inactive | CHO Tl flux inactive | KCNQ2 spec inactive | KCNQ1 KCNE1 spec inactive
COC(=O)CSc1nc2c(c(-c3ccc(C)o3)c1C#N)CCCC2	none
COC(=O)c1ccccc1NC(=O)N1CCN(Cc2ccco2)CC1	none
COc1ccc(-c2nc3cc(C)ccn3c2NCc2ccc3c(c2)OCO3)cc1	KCNQ1 block 7 | KCNQ1 inh valid 98 | CHO Tl flux inactive | KCNQ1 APC inh inactive | KCNQ2 spec 89% | KCNQ1 KCNE1 spec 136%
CCN(CC)CCN(C(=O)c1ccc2ncsc2c1)c1nc2cc3c(cc2s1)OCO3	KCNQ1 block 10 | KCNQ1 inh valid 92.0 | CHO Tl flux inactive | KCNQ1 APC inh active | KCNQ2 spec 88.7% | KCNQ1 KCNE1 spec 120.0%
O=C(NC(NC1CCS(=O)(=O)C1)C(Cl)(Cl)Cl)c1ccc(Br)cc1 (stereo not given)	KCNQ1 block 10 | KCNQ1 inh valid 64 | CHO Tl flux inactive | KCNQ2 spec 88% | KCNQ1 KCNE1 spec 36%
O=C(Nc1ccc(N2CCCCC2)c(Cl)c1)c1ccc2c(c1)OCCO2	KCNQ1 block 9 | KCNQ1 inh valid 86.5 | CHO Tl flux inactive | KCNQ2 spec 98.0% | KCNQ1 KCNE1 spec 120.5%
CCN1CCc2c(OCc3ccccc3)cccc2C1=O	none
CN1CCC(N(C)C(=O)CCc2nc3ccccc3n2-c2ccccc2)CC1	none
COc1ccc2oc(/C=C/N(C)C)c(C(=O)c3ccc(Cl)cc3)c2c1	KCNQ1 block 6 | KCNQ1 inh valid 114 | CHO Tl flux 0.35 | KCNQ2 spec 139% | KCNQ1 KCNE1 spec 145%
Cc1cc(OCC(=O)Nc2ccncc2)cc(C)c1Br	KCNQ1 block 8 | KCNQ1 inh valid 131 | CHO Tl flux inactive | KCNQ1 APC inh inactive | KCNQ2 spec 96% | KCNQ1 KCNE1 spec inactive
CC(C)(C)c1csc(NC(=O)c2ccccc2O)n1	KCNQ1 block 9 | KCNQ1 inh valid 65.0 | CHO Tl flux inactive | KCNQ2 spec inactive | KCNQ1 KCNE1 spec inactive
COc1cccc(N2CCN(C(=O)c3cc4cc(Cl)ccc4[nH]3)CC2)c1	none
O=c1c2c(nc3n1CCCCC3)-c1ccccc1CC21CCCC1	KCNQ1 block 8 | KCNQ1 inh valid 122.0 | CHO Tl flux inactive | KCNQ1 APC inh inactive | KCNQ2 spec 115.3% | KCNQ1 KCNE1 spec 150.5%
O=C(COc1ccccc1)NC(NC(=S)Nc1ccccc1O)C(Cl)(Cl)Cl (stereo not given)	KCNQ1 block 9 | KCNQ1 inh valid 77.5 | CHO Tl flux inactive | KCNQ2 spec 91.7% | KCNQ1 KCNE1 spec 53.0%
OC(c1ccccc1)c1nc2ccccc2[nH]1 (stereo not given)	none
CC(NC(=O)c1ccc(F)cc1)C1CC2CCC1C2 (stereo not given)	none
COc1ccc(OC)c(NC(=O)Nc2c(O)ccc3ccccc23)c1	KCNQ1 block 12 | KCNQ1 inh valid inactive | CHO Tl flux inactive | KCNQ2 spec inactive | KCNQ1 KCNE1 spec 48%
Cc1ccc(NC(=O)Nc2ccc(F)c(Cl)c2)cc1	KCNQ1 block 8 | KCNQ1 inh valid 78 | CHO Tl flux inactive | KCNQ2 spec inactive | KCNQ1 KCNE1 spec 44%
COc1cc(NC(=S)Nc2ccccn2)cc(OC)c1	none
CC(C)=CCc1c2c(c3occ(-c4ccc(O)cc4)c(=O)c3c1O)C=CC(C)(C)O2	none
O=C(Oc1c(Br)cc(C(=S)N2CCOCC2)cc1Br)c1ccc(Cl)cc1	none
Cn1nnc2cc(NC(=O)Nc3cccc(C(F)(F)F)c3)ccc21	none
COc1ccc(NC(=O)CC(C)n2ccnc2)cc1 (stereo not given)	none
Cc1c(C)n(C(=O)CSc2nc3ccccc3[nH]2)c2ccccc12	KCNQ1 block 7 | KCNQ1 inh valid 139.0 | CHO Tl flux inactive | KCNQ1 APC inh inactive | KCNQ2 spec 123.7% | KCNQ1 KCNE1 spec 190.0%
CC(C)C(NC(=O)c1ccccc1F)C(=O)NCc1ccc(S(=O)(=O)N2CCOCC2)cc1 (stereo not given)	none (no result: KCNQ1 act, Kir21 block, KCNQ1 block, KCNK9 block, hERG protect)
CC1Cc2ccccc2N1C(=O)CNc1ccccc1N1CCCCC1 (stereo not given)	KCNQ1 block 7 | KCNQ1 inh valid 81 | CHO Tl flux inactive | KCNQ2 spec 101% | KCNQ1 KCNE1 spec 86%
COCCOC(=O)C1=C(C)NC(=O)NC1c1cn(-c2ccccc2)nc1-c1cccs1 (stereo not given)	none
Cc1cc(C(=O)OCC(=O)Nc2nc(-c3ccccc3)cs2)c(C)o1	none
COc1cccc(CNC(=O)COc2cc3c(c4oc(=O)cc(C)c24)CCC(C)(C)O3)c1	none
